In publication PMC3578163 (Chemical research in toxicology, 2013):
Like-named read-outs stand apart in the source and are kept apart here.

What was measured:
hpol ι^1–446 = biological target: T1, hpol ι^1–446 (Homo sapiens, UniProt Q9UNA4); assay: polymerase-catalyzed primer extension; type: biochemical; settings: read-out: IC50 for inhibition of DNA polymerase activity; all four dNTPs 0.25 mM, MgCl2 5 mM; 20 nM enzyme, 200 nM DNA, 37 °C
T1 sequence (Q9UNA4 1-446): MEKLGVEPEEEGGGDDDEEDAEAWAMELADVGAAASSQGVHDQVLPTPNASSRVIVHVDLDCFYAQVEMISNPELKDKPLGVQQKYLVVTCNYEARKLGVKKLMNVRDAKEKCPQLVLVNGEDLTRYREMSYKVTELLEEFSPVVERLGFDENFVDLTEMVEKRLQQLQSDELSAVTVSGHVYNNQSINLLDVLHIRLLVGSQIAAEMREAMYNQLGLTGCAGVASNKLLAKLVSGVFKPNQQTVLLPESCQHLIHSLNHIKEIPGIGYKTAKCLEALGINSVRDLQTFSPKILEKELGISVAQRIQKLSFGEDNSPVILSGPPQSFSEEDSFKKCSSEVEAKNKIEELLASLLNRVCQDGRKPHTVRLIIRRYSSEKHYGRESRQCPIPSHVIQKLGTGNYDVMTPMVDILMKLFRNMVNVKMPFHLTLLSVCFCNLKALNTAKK

hpol ι^26–446 [1] = biological target: T2, hpol ι^26–446 (Homo sapiens, UniProt Q9UNA4); assay: polymerase-catalyzed primer extension; type: biochemical; settings: read-out: IC50 for inhibition of DNA polymerase activity; all four dNTPs 0.25 mM, MgCl2 5 mM; 20 nM enzyme, 200 nM DNA, 37 °C
T2 sequence (Q9UNA4 26-446): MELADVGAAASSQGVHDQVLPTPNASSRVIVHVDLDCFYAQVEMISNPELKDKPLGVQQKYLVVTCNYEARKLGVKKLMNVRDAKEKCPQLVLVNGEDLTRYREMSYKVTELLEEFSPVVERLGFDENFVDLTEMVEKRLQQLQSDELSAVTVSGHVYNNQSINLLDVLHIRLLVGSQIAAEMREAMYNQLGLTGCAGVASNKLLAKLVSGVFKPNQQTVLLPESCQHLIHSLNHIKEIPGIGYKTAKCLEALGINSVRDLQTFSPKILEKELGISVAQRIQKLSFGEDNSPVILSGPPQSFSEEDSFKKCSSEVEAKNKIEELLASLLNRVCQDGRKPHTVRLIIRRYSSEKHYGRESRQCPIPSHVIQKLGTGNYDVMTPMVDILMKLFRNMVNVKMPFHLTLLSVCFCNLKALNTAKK

hpol ι^26–446 [2] = biological target: T2, hpol ι^26–446; type: binding; settings: for Kd: read-out: Kd,DNA (polymerase binding to primer-template DNA)
Summary of the method: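 Recombinant human polymerase (His/GST-tagged, expressed in E. coli BL21(DE3), tags cleaved) titrated into 2 nM FAM-labelled 13/18-mer primer-template at 25 °C. Buffer: 50 mM HEPES pH 7.5, 10 mM KOAc, 10 mM MgCl₂, 0.1 mM ZnCl₂, 0.1 mM EDTA, 10% DMSO, 0.1 mg/mL BSA. MK886 at 0–250 μM, with DMSO as control. Polarization read at ex 485/em 525 nm. Kd fitted with total DNA held constant.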

[3] = system: DNA synthesis in cell culture; settings: cited from earlier work
[4] = system: peroxisome proliferator activated receptor alpha (PPARα); settings: FLAP-independent inhibition of PPARα; cited from earlier work

CC(C)c1ccc2c(c1)c(SC(C)(C)C)c(CC(C)(C)C(=O)O)n2Cc1ccc(Cl)cc1 [MK886, 3-[1-(4-chlorobenzyl)-3-t-butyl-thio-5-isoproylindol-2-yl]-2,2-dimethylpropanoic acid]
IC50 (hpol ι^1–446): 15100 ± 2100 nM | IC50 (hpol ι^26–446 [1]): 8200 ± 600 nM | change in the affinity for DNA relative to the DMSO control (hpol ι^26–446 [2]; 10 μM MK886): no observed change | fold increase in the Kd,DNA (hpol ι^26–446 [2]; MK886 at or above 100 μM): > 2 fold | Kd (hpol ι^26–446 [2]; 100 μM MK886): 18.8 ± 2.7 nM | Kd (hpol ι^26–446 [2]; 150 μM MK886): 16.4 ± 2.1 nM | Kd (hpol ι^26–446 [2]; 250 μM MK886): 38.8 ± 17.1 nM | concentration at which DNA synthesis/replication is inhibited [3]: ≥ 1 µM | concentration at which apoptosis is induced [4]: above 10 μM
